Experimental data published in ChEMBL document CHEMBL5230171, “Expanding the structure-activity relationships of alkynyl diphenylurea scaffold as promising antibacterial agents” (RSC Med Chem, 2023).
In brackets after ≈: the same amount, converted by molar mass. Activity calls are given as the source filed them. The calls are words filed in the database; no cut-off is given here.

Columns and labels:
Staphylococcus aureus [1] = assay: Antibacterial activity against methicillin resistant Staphylococcus aureus 385 assessed as inhibition of bacterial growth at 0.5 ug/ml incubated for 18 to 20 hrs by CLSI protocol based broth microdilution method; type: functional, organism-based; conditions: dose 0.5 µg/ml, time 18-20 hrs
Staphylococcus aureus [2] = assay: Antibacterial activity against methicillin resistant Staphylococcus aureus 386 assessed as inhibition of bacterial growth at 0.5 ug/ml incubated for 18 to 20 hrs by CLSI protocol based broth microdilution method; type: functional, organism-based; conditions: dose 0.5 µg/ml, time 18-20 hrs
Staphylococcus aureus [3] = assay: Antibacterial activity against methicillin resistant Staphylococcus aureus 123 assessed as inhibition of bacterial growth at 0.5 ug/ml incubated for 18 to 20 hrs by CLSI protocol based broth microdilution method; type: functional, organism-based; conditions: dose 0.5 µg/ml, time 18-20 hrs
Staphylococcus aureus [4] = assay: Antibacterial activity against vancomycin resistant Staphylococcus aureus 10 assessed as inhibition of bacterial growth at 0.5 ug/ml incubated for 18 to 20 hrs by CLSI protocol based broth microdilution method; type: functional, organism-based; conditions: dose 0.5 µg/ml, time 18-20 hrs
Staphylococcus aureus [5] = assay: Antibacterial activity against vancomycin resistant Staphylococcus aureus 9 assessed as inhibition of bacterial growth at 0.5 ug/ml incubated for 18 to 20 hrs by CLSI protocol based broth microdilution method; type: functional, organism-based; conditions: dose 0.5 µg/ml, time 18-20 hrs
Staphylococcus aureus [6] = assay: Antibacterial activity against vancomycin resistant Staphylococcus aureus 12 assessed as inhibition of bacterial growth at 0.5 ug/ml incubated for 18 to 20 hrs by CLSI protocol based broth microdilution method; type: functional, organism-based; conditions: dose 0.5 µg/ml, time 18-20 hrs
Staphylococcus aureus [7] = assay: Antibacterial activity against methicillin resistant Staphylococcus aureus 119 assessed as inhibition of bacterial growth at 0.5 ug/ml incubated for 18 to 20 hrs by CLSI protocol based broth microdilution method; type: functional, organism-based; conditions: dose 0.5 µg/ml, time 18-20 hrs
Staphylococcus aureus [8] = assay: Antibacterial activity against methicillin resistant Staphylococcus aureus 384 assessed as inhibition of bacterial growth at 0.5 ug/ml incubated for 18 to 20 hrs by CLSI protocol based broth microdilution method; type: functional, organism-based; conditions: dose 0.5 µg/ml, time 18-20 hrs
Staphylococcus aureus [9] = assay: Antibacterial activity against methicillin sensitive Staphylococcus aureus 6538 assessed as inhibition of bacterial growth at 0.5 ug/ml incubated for 18 to 20 hrs by CLSI protocol based broth microdilution method; type: functional, organism-based; conditions: dose 0.5 µg/ml, time 18-20 hrs
Outline: (§1)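 Staphylococcal and E. coli strains were diluted from a 0.5 McFarland suspension in cation-adjusted Mueller Hinton broth to ~5 × 10^5 CFU mL−1. They were incubated with serial dilutions of test agent in broth microdilution, and the MIC was recorded.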

Staphylococcus aureus [10] = assay: Antibacterial activity against methicillin sensitive Staphylococcus aureus 107 assessed as inhibition of bacterial growth at 0.5 ug/ml incubated for 18 to 20 hrs by CLSI protocol based broth microdilution method; type: functional, organism-based; conditions: dose 0.5 µg/ml, time 18-20 hrs; outline: as §1
Staphylococcus aureus [11] = assay: Antibacterial activity against methicillin sensitive Staphylococcus aureus 107 assessed as inhibition of bacterial growth incubated for 18 to 20 hrs by CLSI protocol based broth microdilution method; type: functional; conditions: time 18-20 hrs
Outline: (§2)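 Broth microdilution against staphylococcal clinical isolates. Each strain was prepared as a 0.5 McFarland suspension and diluted in cation-adjusted Mueller Hinton broth to ~5 × 10^5 CFU mL−1. Serial dilutions of test agents in DMSO stock were incubated with the bacteria, and the MIC was recorded.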

Streptococcus mutans = assay: Antibacterial activity against Streptococcus mutans 25175 assessed as inhibition of bacterial growth incubated for 18 to 20 hrs by CLSI protocol based broth microdilution method; type: functional; conditions: time 18-20 hrs
Outline: (§3)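 Streptococci were diluted from a 0.5 McFarland suspension in cation-adjusted Mueller Hinton broth with 5% lysed horse blood. They were incubated with serial dilutions of test agent in broth microdilution, and the MIC was recorded.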

Enterococcus faecalis = assay: Antibacterial activity against Enterococcus faecalis 51299 assessed as inhibition of bacterial growth incubated for 18 to 20 hrs by CLSI protocol based broth microdilution method; type: functional; conditions: time 18-20 hrs
Outline: (§4)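 Enterococci and L. monocytogenes were diluted from a 0.5 McFarland suspension in TSB. They were incubated with serial dilutions of test agent in broth microdilution, and the MIC was recorded.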

[12] = system: Staphylococcus epidermidis; assay: Antibacterial activity against Staphylococcus epidermidis 101 assessed as inhibition of bacterial growth incubated for 18 to 20 hrs by CLSI protocol based broth microdilution method; type: functional; conditions: time 18-20 hrs; outline: as §1
Staphylococcus aureus [13] = assay: Antibacterial activity against methicillin resistant Staphylococcus aureus 119 assessed as inhibition of bacterial growth incubated for 18 to 20 hrs by CLSI protocol based broth microdilution method; type: functional; conditions: time 18-20 hrs; outline: as §2
Staphylococcus aureus [14] = assay: Antibacterial activity against methicillin sensitive Staphylococcus aureus 6538 assessed as inhibition of bacterial growth incubated for 18 to 20 hrs by CLSI protocol based broth microdilution method; type: functional; conditions: time 18-20 hrs; outline: as §2
Vero = assay: Cytotoxicity against African green monkey Vero cells assessed as reduction in cell viability at 64 ug/ml incubated for 24 hrs by MTS assay; type: toxicity, cell-based; conditions: chlorocebus sabaeus, dose 64 µg/ml
Outline: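 Vero or HaCaT cells were exposed to 32, 64 and 128 μg mL−1 compound in triplicate for 24 h at 37 °C, 5% CO2, with a DMSO control. MTS was then added for 4 h and OD490 read. Analysis used two-way ANOVA with Dunnett's post hoc test (p < 0.05).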

Streptococcus pneumoniae [15] = assay: Antibacterial activity against Streptococcus pneumoniae 51916 assessed as inhibition of bacterial growth incubated for 18 to 20 hrs by CLSI protocol based broth microdilution method; type: functional; conditions: time 18-20 hrs; outline: as §3
Listeria monocytogenes = assay: Antibacterial activity against Listeria monocytogenes 19111 assessed as inhibition of bacterial growth incubated for 18 to 20 hrs by CLSI protocol based broth microdilution method; type: functional; conditions: time 18-20 hrs; outline: as §4
Staphylococcus aureus [16] = assay: Antibacterial activity against methicillin resistant Staphylococcus aureus NRS384 USA300 assessed as inhibition of bacterial growth incubated for 18 to 20 hrs by CLSI protocol based broth microdilution method; type: functional; conditions: time 18-20 hrs, read-out: MIC; outline: as §2
Streptococcus pyogenes [17] = assay: Antibacterial activity against Streptococcus pyogenes MGAS 9882 assessed as inhibition of bacterial growth incubated for 18 to 20 hrs by CLSI protocol based broth microdilution method; type: functional; conditions: time 18-20 hrs; outline: as §3
Staphylococcus aureus [18] = assay: Antibacterial activity against methicillin resistant Staphylococcus aureus 123 assessed as inhibition of bacterial growth incubated for 18 to 20 hrs by CLSI protocol based broth microdilution method; type: functional; conditions: time 18-20 hrs; outline: as §2
Staphylococcus aureus [19] = assay: Antibacterial activity against vancomycin resistant Staphylococcus aureus 9 assessed as inhibition of bacterial growth incubated for 18 to 20 hrs by CLSI protocol based broth microdilution method; type: functional; conditions: time 18-20 hrs; outline: as §2
Staphylococcus aureus [20] = assay: Antibacterial activity against methicillin resistant Staphylococcus aureus 386 assessed as inhibition of bacterial growth incubated for 18 to 20 hrs by CLSI protocol based broth microdilution method; type: functional; conditions: time 18-20 hrs; outline: as §2
Enterococcus faecium = assay: Antibacterial activity against Enterococcus faecium 700221 assessed as inhibition of bacterial growth incubated for 18 to 20 hrs by CLSI protocol based broth microdilution method; type: functional; conditions: time 18-20 hrs; outline: as §4
Streptococcus pyogenes [21] = assay: Antibacterial activity against Streptococcus pyogenes MGAS 1882 assessed as inhibition of bacterial growth incubated for 18 to 20 hrs by CLSI protocol based broth microdilution method; type: functional; conditions: time 18-20 hrs; outline: as §3
Staphylococcus aureus [22] = assay: Antibacterial activity against vancomycin resistant Staphylococcus aureus 12 assessed as inhibition of bacterial growth incubated for 18 to 20 hrs by CLSI protocol based broth microdilution method; type: functional; conditions: time 18-20 hrs; outline: as §2
Staphylococcus aureus [23] = assay: Antibacterial activity against methicillin resistant Staphylococcus aureus 384 assessed as inhibition of bacterial growth incubated for 18 to 20 hrs by CLSI protocol based broth microdilution method; type: functional; conditions: time 18-20 hrs; outline: as §2
Staphylococcus aureus [24] = assay: Antibacterial activity against vancomycin resistant Staphylococcus aureus 10 assessed as inhibition of bacterial growth incubated for 18 to 20 hrs by CLSI protocol based broth microdilution method; type: functional; conditions: time 18-20 hrs; outline: as §2
Staphylococcus aureus [25] = assay: Antibacterial activity against methicillin resistant Staphylococcus aureus 385 assessed as inhibition of bacterial growth incubated for 18 to 20 hrs by CLSI protocol based broth microdilution method; type: functional; conditions: time 18-20 hrs; outline: as §2
Streptococcus pneumoniae [26] = assay: Antibacterial activity against Streptococcus pneumoniae 700677 assessed as inhibition of bacterial growth incubated for 18 to 20 hrs by CLSI protocol based broth microdilution method; type: functional; conditions: time 18-20 hrs; outline: as §3

SMILES | Activity (Staphylococcus aureus [1]) | Activity (Staphylococcus aureus [2]) | Activity (Staphylococcus aureus [3]) | Activity (Staphylococcus aureus [4]) | Activity (Staphylococcus aureus [5]) | Activity (Staphylococcus aureus [6]) | Activity (Staphylococcus aureus [7]) | Activity (Staphylococcus aureus [8]) | Activity (Staphylococcus aureus [9]) | Activity (Staphylococcus aureus [10]) | MIC (Staphylococcus aureus [11]) [µg/mL] | MIC (Streptococcus mutans) [µg/mL] | MIC (Enterococcus faecalis) [µg/mL] | MIC [12] [µg/mL] | MIC (Staphylococcus aureus [13]) [µg/mL] | MIC (Staphylococcus aureus [14]) [µg/mL] | Activity (Vero) | MIC (Streptococcus pneumoniae [15]) [µg/mL] | MIC (Listeria monocytogenes) [µg/mL] | MIC (Staphylococcus aureus [16]) [µg/mL] | also measured
CC(=O)NC[C@H]1CN(c2ccc(N3CCOCC3)c(F)c2)C(=O)O1 | Active | Active | Active | Active | Active | Active | Active | Active | Active | Active |  |  |  |  |  |  |  |  |  |  | 
CCCCC#Cc1ccc(NC(=O)Nc2ccc(/C(C)=N/NC(=N)N)cc2)cc1 | Active | Active | Active | Active | Active | Active | Active | Active | Active | Active | 0.5 (≈ 1.28 µM) | 0.5 (≈ 1.28 µM) | 0.5 (≈ 1.28 µM) | 0.5 (≈ 1.28 µM) | 0.5 (≈ 1.28 µM) | 0.5 (≈ 1.28 µM) | Non-Toxic | 0.5 (≈ 1.28 µM) | 0.5 (≈ 1.28 µM) | 0.5 (≈ 1.28 µM) | MIC (Streptococcus pyogenes [17]): 0.5 µg/mL (≈ 1.28 µM); MIC (Staphylococcus aureus [18]): 0.5 µg/mL (≈ 1.28 µM); MIC (Staphylococcus aureus [19]): 0.5 µg/mL (≈ 1.28 µM); MIC (Staphylococcus aureus [20]): 0.5 µg/mL (≈ 1.28 µM); MIC (Enterococcus faecium): 0.5 µg/mL (≈ 1.28 µM); MIC (Streptococcus pyogenes [21]): 0.5 µg/mL (≈ 1.28 µM); MIC (Staphylococcus aureus [22]): 0.5 µg/mL (≈ 1.28 µM); MIC (Staphylococcus aureus [23]): 0.5 µg/mL (≈ 1.28 µM); MIC (Staphylococcus aureus [24]): 0.5 µg/mL (≈ 1.28 µM); MIC (Staphylococcus aureus [25]): 0.5 µg/mL (≈ 1.28 µM); MIC (Streptococcus pneumoniae [26]): 0.5 µg/mL (≈ 1.28 µM)
C/C(=N\NC(=N)N)c1ccc(NC(=O)Nc2ccc(C#CCC(C)C)cc2)cc1 | Active | Active | Active | Active | Active | Active | Active | Active | Active | Active | 0.5 (≈ 1.28 µM) | 0.5 (≈ 1.28 µM) | 0.5 (≈ 1.28 µM) | 0.5 (≈ 1.28 µM) | 0.5 (≈ 1.28 µM) | 0.5 (≈ 1.28 µM) | Non-Toxic | 0.5 (≈ 1.28 µM) | 0.5 (≈ 1.28 µM) | 0.5 (≈ 1.28 µM) | MIC (Streptococcus pyogenes [17]): 0.5 µg/mL (≈ 1.28 µM); MIC (Staphylococcus aureus [18]): 0.5 µg/mL (≈ 1.28 µM); MIC (Staphylococcus aureus [19]): 0.5 µg/mL (≈ 1.28 µM); MIC (Staphylococcus aureus [20]): 0.5 µg/mL (≈ 1.28 µM); MIC (Enterococcus faecium): 0.5 µg/mL (≈ 1.28 µM); MIC (Streptococcus pyogenes [21]): 0.5 µg/mL (≈ 1.28 µM); MIC (Staphylococcus aureus [22]): 0.5 µg/mL (≈ 1.28 µM); MIC (Staphylococcus aureus [23]): 0.5 µg/mL (≈ 1.28 µM); MIC (Staphylococcus aureus [24]): 0.5 µg/mL (≈ 1.28 µM); MIC (Staphylococcus aureus [25]): 0.5 µg/mL (≈ 1.28 µM); MIC (Streptococcus pneumoniae [26]): 0.5 µg/mL (≈ 1.28 µM)
